Reference: PubChem BioAssay AID493157 (Broad Institute, 2011)
The source made the active and inactive calls.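 Rule for the calls: active = growth-lowering compounds whose AC50 is at most ten times the top tested dose; inconclusive = flat curve with moderate signal loss, or a poor fit; inactive = the rest.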

Legend:
[1] = single-agent antifungal toxicity on Candida – CaCi-2 strain, Alamar Blue, dry powder, set 8, counter-screen for antifungal drug resistance project, dose response (AID 493157); conditions: C. albicans CaCi-2 growth without fluconazole, Alamar Blue, 48 h
In short: (§1)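 material = fluconazole-resistant Candida albicans clinical isolate CaCi-2, no fluconazole present | input = inoculum OD600 0.00015 | doses = pinned compound alone | schedule = 48 h static growth, 37 °C, 2 h room-temperature dye | signal = Alamar Blue fluorescence, final 1:200 dilution, Ex 544 nm, Em 590 nm | measure = yeast growth via fluorescence | controls = geldanamycin as positive control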

[2] = test system: C. albicans CaCi-2 (fluconazole-resistant clinical isolate) growth without fluconazole, Alamar Blue, 48 h; experiment: as above
In short: as §1

CCN(CC)C(=O)Cn1c2ccccc2c2nc3n(c(=O)c21)CCS3
max activity ([1]; at 0.38 µM): -31.2% (inactive)

COC(=O)Cn1nc(-c2ccc(C#N)cc2)c2ccccc21
max activity ([1]; at 26 µM): -38.6% (inactive)

O=C(O)Cn1nc(-c2ccccc2)c2ccccc21
max activity ([1]; at 6 µM): 18.6% (inactive)

O=C(Cn1c2ccc(F)cc2c2nc3n(c(=O)c21)CCS3)N1CCCCCC1
max activity ([1]; at 26 µM): 13.5% (inactive)

CC1CCN(C(=O)Cn2c3ccccc3c3nc4n(c(=O)c32)CCS4)CC1
max activity ([1]; at 12 µM): -29.8% (inactive)

O=C(Cn1c2ccccc2c2ccncc21)N1CCCCC1
max activity ([1]; at 6 µM): -15.9% (inactive)

O=C(Cn1c2ccccc2c2nc3n(c(=O)c21)CCS3)N1CCOCC1
max activity ([1]; at 0.8 µM): -18.5% (inactive)

COC(=O)Cn1nc(-c2cccc(F)c2)c2ccccc21
max activity ([1]; at 0.8 µM): -22.1% (inactive)

O=C1OCCC1n1nc(-c2ccccc2)c2ccccc21 (centres undefined)
max activity ([1]; at 0.195 µM): -31.5% (inactive)

COC(=O)C(C)(C)n1nc(-c2ccccc2)c2ccccc21
max activity ([1]; at 0.1 µM): -31.3% (inactive)

COC(=O)Cn1ncc2ccccc21
max activity ([1]; at 26 µM): -25.4% (inactive)

O=C(Cn1c2ccccc2c2nc3n(c(=O)c21)CCS3)N1CCCC1
max activity ([1]; at 12 µM): 17.2% (inactive)

COC(=O)Cn1nc(-c2ccc(F)cc2)c2ccccc21
max activity ([1]; at 3 µM): -27% (inactive)

CCN(CC)C(=O)Cn1c2ccc(F)cc2c2nc3n(c(=O)c21)CCS3
max activity ([1]; at 0.38 µM): -28.9% (inactive)

O=C(Cn1c2ccc(F)cc2c2nc3n(c(=O)c21)CCS3)N1CCCCC1
max activity ([1]; at 26 µM): 27.4% (inactive)

FC(F)(F)c1ccc(-c2n[nH]c3ccccc23)cc1
max activity ([1]; at 0.195 µM): -25.6% (inactive)

O=C(Cn1nc(-c2ccccc2)c2ccccc21)OC1CCC1
AC50 [2]: > 26 µM (inactive)

COC(=O)Cn1nc(-c2ccccc2C)c2ccccc21
max activity ([1]; at 26 µM): 1.36% (inactive)

COC(=O)Cn1nc(-c2ccccc2)c2cccc(C(F)(F)F)c21
max activity ([1]; at 0.1 µM): -21.2% (inactive)

O=C(Cn1c2ccccc2c2nc3n(c(=O)c21)CCS3)N1CCCCC1
max activity ([1]; at 0.1 µM): -24.6% (inactive)

COC(=O)CCCn1nc(-c2ccccc2)c2ccccc21
max activity ([1]; at 1.6 µM): -17.6% (inactive)

COC(=O)Cn1c(-c2ccccc2)nc2ccccc21
max activity ([1]; at 6 µM): 19.2% (inactive)

O=C(Cn1c2ccc(F)cc2c2nc3n(c(=O)c21)CCS3)N1CCCC1
max activity ([1]; at 0.1 µM): -25.8% (inactive)

COC(=O)Cn1nc(I)c2ccccc21
max activity ([1]; at 1.6 µM): -30.3% (inactive)

COc1ccc(-c2n[nH]c3ccccc23)cc1
max activity ([1]; at 6 µM): -32.5% (inactive)

CCC(=O)Cn1nc(-c2ccccc2)c2ccccc21
max activity ([1]; at 0.8 µM): -10.2% (inactive)

CCCCn1nc(-c2ccccc2)c2ccccc21
max activity ([1]; at 26 µM): 28% (inactive)

COC(=O)Cn1nc(-c2ccccc2)c2ccc(C(F)(F)F)cc21
max activity ([1]; at 0.1 µM): -34% (inactive)

COC(=O)Cn1nc(-c2ccccc2)c2ccccc21
max activity ([1]; at 12 µM): 35.4% (inactive)
